Measured values: ChEMBL document CHEMBL4011589, “Discovery of novel furanone derivatives as potent Cdc7 kinase inhibitors” (Eur J Med Chem, 2017)

Experiments:
[1] = target: CDC7/DBF4 (Cell division cycle 7-related protein kinase/Activator of S phase kinase) (Homo sapiens, UniProt O00311); test: Inhibition of recombinant human Cdc7 (1 to 574 residues)/human N-terminal GST-tagged ASK (1 to 674 residues) expressed in baculovirus expression system using FITC-labeled MCM2 peptide as substrate measured after 5 hrs in presence of 5 uM ATP
Procedure, shortened: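 Cdc7 enzymatic assay with 5 µM ATP. IC50 values are the mean of duplicate measurements.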

[2] = Stability in human liver microsomes assessed as compound remaining at 1 uM in presence of NADPH after 30 mins by LC-MS/MS analysis; format: ADME, microsome; details: read-out: Stability
Procedure, shortened: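 Human liver microsomes are incubated with compound for 30 min. The read-out is the percentage of parent compound remaining.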

[3] = Stability of the compound under basic condition; format: physicochemical
[4] = target: CDC7/DBF4 (Cell division cycle 7-related protein kinase/Activator of S phase kinase) (Homo sapiens) (UniProt Q9UBU7+O00311); test: Ratio of IC50 for recombinant human Cdc7 (1 to 574 residues)/human N-terminal GST-tagged ASK (1 to 674 residues) expressed in baculovirus expression system in presence of […] to IC50 for recombinant human Cdc7 (1 to 574 residues)/human N-terminal GST-tagged ASK (1 to 674 residues) expressed in baculovirus expression system in presence of 5 uM ATP
[5] = Stability of the compound in 50% KOH; format: physicochemical
[6] = species: Mus musculus; test: Stability in mouse liver microsomes assessed as compound remaining at 1 uM in presence of NADPH after 30 mins by LC-MS/MS analysis

**Q.** For CCOC(=O)C1=C(Nc2ccccc2)O/C(=C\c2c[nH]c3ncc(Cl)cc23)C1=O, which IC50 [1] is on record?
**A.** 44 nM

**Q.** With CCNC(=O)C1=C(Nc2ccccc2)O/C(=C\c2c[nH]c3ncccc23)C1=O as the compound, how does the IC50 [1] read?
**A.** 1600 nM

**Q.** For CCOC(=O)C1=C(Nc2ccccc2)S/C(=C\c2c[nH]c3ncccc23)C1=O, which IC50 [1] is on record?
**A.** > 10000 nM

**Q.** With CCOC(=O)C1=C(Nc2ccc(F)cc2)O/C(=C\c2c[nH]c3ncccc23)C1=O as the compound, how does the IC50 [1] read?
**A.** 4.3 nM

**Q.** And the remaining at 0.5 h, 1 µM [2]?
**A.** 52%

**Q.** With O=C(O)C1=C(Nc2ccccc2)O/C(=C\c2c[nH]c3ncccc23)C1=O as the compound, how does the IC50 [1] read?
**A.** 9.9 nM

**Q.** For CCOC(=O)C1=C(Nc2ccc(OC)cc2)O/C(=C\c2c[nH]c3ncccc23)C1=O, which IC50 [1] is on record?
**A.** 4.9 nM

**Q.** What about the remaining at 0.5 h, 1 µM [2] of the same compound?
**A.** 33%

**Q.** With CCOC(=O)C1=C(Nc2ccccc2)O/C(=C\c2ccc(O)c(C)c2)C1=O as the compound, how does the IC50 [1] read?
**A.** 1200 nM

**Q.** Which results are given for CCOC(=O)C1=C(Nc2ccccc2)O/C(=C\c2c[nH]c3ncccc23)C1=O?
**A.** IC50 [1]: 3.3 to 3.8 nM; remaining at 0.5 h, 1 µM [2]: 23%; Stability [3]: Stable; Ratio IC50 [4]: 21; Stability [5]: Unstable; remaining at 0.5 h, 1 µM [6]: 7.9%

**Q.** Which IC50 [1] does the source give for O=C1C(C(=O)N2CCCCC2)=C(Nc2ccccc2)O/C1=C\c1c[nH]c2ncccc12 here?
**A.** 890 nM

**Q.** For NC(=O)C1=C(Nc2ccccc2)O/C(=C\c2c[nH]c3ncccc23)C1=O, which IC50 [1] is on record?
**A.** > 10000 nM

**Q.** With CCOC(=O)C1=C(Nc2ccccc2)O/C(=C\c2ccc3c(c2)OCO3)C1=O as the compound, how does the IC50 [1] read?
**A.** 3200 nM
